Reference: ChEMBL document CHEMBL4138168, “Design and synthesis of novel thiobarbituric acid derivatives targeting both wild-type and BRAF-mutated melanoma cells” (Eur J Med Chem, 2018)
Active and inactive are the calls of the source. The rule behind the calls is not given here.

Key:
[1] = system: MDA-MB-231; test: Cytotoxicity against human MDA-MB-231 cells assessed as cell viability at 25 uM after 48 hrs by MTT assay relative to control; type: functional; conditions: MDA-MB-231, 48 h, read-out: Activity
Procedure, shortened: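 MTT viability at a single 25 μM dose, 48 h, 3,000 cells/well. MCF10A normal breast epithelial cells were kept in MEGM mammary epithelial medium; the cancer lines were in DMEM with 10% FBS, 37 °C. OD at 570 nm with 630 nm background, expressed relative to control.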

[2] = system: UACC-903; test: Induction of apoptosis in human UACC-903 cells harboring BRAF mutant assessed as early apoptotic cells at 25 uM after 24 hrs by Annexin V/7-AAD staining-based assay (reference value: 2.68%); type: functional
[3] = system: UACC-903; test: Induction of apoptosis in human UACC-903 cells harboring BRAF mutant assessed as late apoptotic cells at 5 uM after 24 hrs by Annexin V/7-AAD staining-based assay (reference value: 1.56%); type: functional
[4] = system: UACC-903; test: Induction of apoptosis in human UACC-903 cells harboring BRAF mutant assessed as increase in phosphorylated Bcl-2 level at 5 to 25 uM after 24 hrs by Western blot analysis; type: functional, cell-based
Procedure, shortened: (§1)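 2 × 10^6 cells treated with the indicated concentrations for 24 h. Whole-cell lysates run on SDS-PAGE, transferred to PVDF, probed with antibodies against apoptosis/survival proteins, and detected by enhanced chemiluminescence.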

[5] = system: UACC-903; test: Induction of apoptosis in human UACC-903 cells harboring BRAF mutant assessed as […] in cleaved PARP level at 5 to 25 uM after 24 hrs by Western blot analysis; type: functional, cell-based; procedure, shortened: as §1
[6] = system: UACC-903; test: Induction of apoptosis in human UACC-903 cells harboring BRAF mutant assessed as apoptotic cells level at 5 uM after 24 hrs by AAD dye containing caspase 3/7 activity assay (reference value: 6.88%); type: functional
[7] = system: UACC-903; test: Antiproliferative activity against human UACC-903 cells harboring BRAF mutant after 48 hrs by MTT assay; type: functional, cell-based; conditions: UACC-903, 48 h
Procedure, shortened: (§2)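 3,000 cells per well, grown at 37 °C (DMEM with 10% FBS and penicillin/streptomycin; HCT116 in McCoy's 5A). Cells exposed in triplicate to 0.5–25 μM compound for 48 h. MTT (5 mg/mL PBS stock) added for 3 h, formazan dissolved in DMSO, OD read at 570 nm minus 630 nm background. IC50 from non-linear regression of two independent experiments.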

[8] = system: UACC-903; test: Induction of apoptosis in human UACC-903 cells harboring BRAF mutant assessed as apoptotic cells level at 25 uM after 24 hrs by AAD dye containing caspase 3/7 activity assay (reference value: 6.88%); type: functional
[9] = system: UACC-903; test: Induction of apoptosis in human UACC-903 cells harboring BRAF mutant assessed as apoptotic dead cells level at 5 uM after 24 hrs by AAD dye containing caspase 3/7 activity assay (reference value: 3%); type: functional
[10] = system: UACC-903; test: Induction of apoptosis in human UACC-903 cells harboring BRAF mutant assessed as increase in dead cells at 50 uM after 24 hrs by Calcein-AM/ethidium bromide staining-based fluorescence assay (reference value: 3%); type: functional
[11] = system: CHL-1; test: Induction of apoptosis in human CHL-1 cells harboring wild type BRAF assessed as increase in phosphorylated Bcl-2 level at 5 to 25 uM after 24 hrs by Western blot analysis; type: functional, cell-based; procedure, shortened: as §1
[12] = Selectivity ratio of cytotoxicity against human MCF10A cells to IC50 for human UACC-903 cells harboring BRAF mutant; type: toxicity, cell-based; conditions: MCF10A cells versus UACC-903 cells harboring BRAF mutant
[13] = system: MCF7; test: Antiproliferative activity against human MCF7 cells expressing ER/PR/HER2 after 48 hrs by MTT assay; type: functional, cell-based; conditions: MCF7, 48 h; procedure, shortened: as §2
[14] = system: UACC-903; test: Induction of apoptosis in human UACC-903 cells harboring BRAF mutant assessed as viable cells at 5 uM after 24 hrs by Annexin V/7-AAD staining-based assay (reference value: 95.64%); type: functional; conditions: UACC-903, 24 h, read-out: Activity

Row | SMILES | viability at 25 µM [1] | Activity [2] | Activity [3] | Activity [4] | Activity [5] | Activity [6] | IC50 [7] | Activity [8] | Activity [9] | Activity [10] | Activity [11] | selectivity ratio [12] | IC50 [13] | viability at 5 µM [14]
1 | O=C1NC(=S)N(c2ccccc2)C(=O)/C1=C/C=C/c1cccs1 | 20 to 30% | 21.04% | 3.18% | Active | Active | 9.68% | 7.6 µM | 50.06% | 2.88% | 45% | Active | 3 | 16.5 µM | 92.6%
2 | O=C1NC(=S)NC(=O)C1=C/C=C/c1cccs1 | 20 to 30% | 30.28% | 3.14% | Active | Active | 5.46% | 8.1 µM | 38.14% | 3.94% | 85% | Active | 3 | 16.2 µM | 91.3%
